Data taken from ChEMBL document CHEMBL1132712, “Bisphosphonate prodrugs: synthesis and in vitro evaluation of novel clodronic acid dianhydrides as bioreversible prodrugs of clodronate” (J Med Chem, 1999).

Experiments:
[1] = The aqueous solubility in phosphate buffer; format: physicochemical; conditions: read-out: S
Method in brief: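 Excess solid added to phosphate buffer (50 mM, μ = 0.15, pH 7.4) at room temperature and vortexed 30 min. pH checked and adjusted during solubilization. Suspension centrifuged and filtered (0.45 membrane). Filtrate quantified by HPLC.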

[2] = The apparent partition coefficient at pH 2.0; format: physicochemical; conditions: octanol/water
Method in brief: (§1)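 1-Octanol/phosphate buffer (50 mM, μ = 0.15) at pH 2.0 or 7.4. Prodrug (0.8–1.5 mg) in 1.0 mL buffer shaken with 5.0 mL octanol, 1 h at pH 7.4 or 5 min at pH 2.0. Phases separated by centrifugation. Aqueous concentration measured by HPLC before and after shaking. Triplicate, mean reported.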

[3] = The apparent partition coefficient at pH 7.4; format: physicochemical; conditions: octanol/water; method in brief: as §1
[4] = (§2) Rate data for enzymatic hydrolysis in 80% human serum at pH 7.4; Completely hydrolyzed during 1 min; format: ADME; conditions: pH 7.4, 1 min
[5] = species on record: Homo sapiens; experiment: as §2; format: ADME, organism-based; conditions: pH 7.4, 1 min
[6] = Rate data in phosphate buffer at pH 7.4; format: ADME
Method in brief: (§3)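 Chemical hydrolysis at 37 °C in phosphate buffer (50 mM, μ = 0.15) at pH 2.0 or 7.4. Prodrug (12 mg) dissolved in preheated buffer. Samples withdrawn at intervals and assayed by HPLC. Pseudo-first-order rate constants calculated from the buffer hydrolysis data.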

[7] = Rate data in phosphate buffer at pH 2.0; format: ADME; method in brief: as §3
[8] = (§4) Rate data for enzymatic hydrolysis in 80% human serum at pH 7.4; format: ADME
[9] = as §4; format: ADME, organism-based

In the case of `CCCC(=O)OP(=O)([O-])C(Cl)(Cl)P(=O)([O-])OC(=O)CCC.[Na+].[Na+]`, the solubility [1] is reported as 172 mg/mL, the logD [2] is reported as -1.9 and the logD [3] is reported as -2.3. For the same compound, the K obs [4] was “Completely hydrolyzed during 1 min”, the T1/2 [5] was “Completely hydrolyzed during 1 min” and the K obs [6] was 0.00037 min⁻¹. The half-life [6] was 31.3 h, the K obs [7] was 0.014 min⁻¹ and the half-life [7] was 0.817 h.
Compound `CC(C)(C)C(=O)OP(=O)([O-])C(Cl)(Cl)P(=O)([O-])OC(=O)C(C)(C)C.[Na+].[Na+]` has a solubility [1] of 23.5 mg/mL, a K obs [8] of 0.0035 min⁻¹ and a logD [2] of -2. It also gave a logD [3] of -2.3, a K obs [6] of 0.000015 min⁻¹ and a half-life [6] of 790 h. For the same compound, the K obs [7] was 0.0013 min⁻¹, the half-life [7] was 8.6 h and the half-life [9] was 3.3 h.
`CC(=O)OP(=O)([O-])C(Cl)(Cl)P(=O)([O-])OC(C)=O.[Na+].[Na+]` gave a solubility [1] of 190 mg/mL, a logD [2] of -1.4 and a logD [3] of -2.2. The K obs [4] was “Completely hydrolyzed during 1 min”, the T1/2 [5] was “Completely hydrolyzed during 1 min” and the K obs [6] was 0.00076 min⁻¹. The half-life [6] was 15.2 h, the K obs [7] was 0.016 min⁻¹ and the half-life [7] was 0.75 h.
For `O=C(OP(=O)([O-])C(Cl)(Cl)P(=O)([O-])OC(=O)c1ccccc1)c1ccccc1.[Na+].[Na+]`, the solubility [1] was 6 mg/mL, the logD [2] was -1.5 and the logD [3] was -2.3. The K obs [4] was “Completely hydrolyzed during 1 min”, the T1/2 [5] was “Completely hydrolyzed during 1 min” and the K obs [6] was 0.000049 min⁻¹. The half-life [6] was 235 h, the K obs [7] was 0.00004 min⁻¹ and the half-life [7] was 286 h.
